This is a sample that favours compounds with a hit; in the whole collection about 1.8% have one here.
CXCR6 inh – blocks human CXCR6 beta-arrestin recruitment; O00574; CHO-K1 PathHunter CXCR6 beta-arrestin, luminescence; inhibition, % at 20 µM; 360,000 compounds, 0.36% hits; in the data active = inhibition above about 34%, passing the limit was not always enough;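 note: antagonist mode with CXCL16 agonist at 10 nM final; 0% = 10 nM CXCL16 with DMSO and 100% = unstimulated wells without agonist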
EBI2 block – EBI2 (human) antagonism | P32249 | EBI2 beta-arrestin recruitment, luminescence, 7a,25-OHC stimulated | AID 651636 | inhibition, % at 5 µM | 360,000 compounds, 0.81% hits; in the data active = inhibition above about 38%;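 note: enzyme fragment complementation signal reports receptor beta-arrestin coupling in cells; 0% = agonist plus DMSO wells and 100% = wells without agonist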
APJ antagonist – APJ receptor antagonism | P35414 | CHO-K1 APJ beta-arrestin complementation, luminescence | inhibition, % at 20 µM | 330,000 compounds, 0.32% hits;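 active = inhibition above about 40% at 20 µM, limit read from the data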;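 note: cells challenged with 10 nM apelin-13 agonist together with compound; plate controls were apelin-13 plus DMSO wells for no effect and DMSO wells lacking apelin-13 for full effect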
APJ agonist – APJ receptor agonism. AID 2520. activation, % at 20 µM. CHO-K1 APJ PathHunter beta-arrestin, luminescence; 0% DMSO wells, 100% apelin. 330,000 compounds, 0.11% hits. P35414;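 active = activation more than six SD over the plate average, tested at 20 µM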;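 note: 0% = DMSO alone and 100% = apelin-13 at 10 nM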
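Assay system: CHO-K1 cells stably expressing ProLink-tagged human APJ and arrestin–beta-gal acceptor. Compound dosing: 20 µM single point, 1% DMSO. Times: 16-18 h seeding, 90 min dark compound exposure, 60 min detection. Detection: beta-gal luminescence. Evaluation: APJ–arrestin association signal. Controls: negative DMSO alone, positive Apelin-13 at 10 nM.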
CCR6 antag – antagonists of human CCR6 receptor | CHO-K1 CCR6 PathHunter beta-arrestin, luminescence, CCL20-stimulated | 340,000 compounds, 0.49% hits | P51684 | inhibition, % at 20 µM;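 active = compounds whose inhibition of the agonist-driven luminescence signal at 20 µM reaches about 50%, limit read from the data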;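 note: cells stimulated with CCL20 at 14 nM final; plate controls were DMSO with CCL20 for no effect and DMSO without agonist for full effect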
Beta2AR agonist – human beta-2 adrenergic receptor agonism by FAP; 340,000 compounds, 0.43% hits; P07550; response, % (test concentration not listed); Am2.2-beta2AR cells, FAP receptor internalization, flow cytometry;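 active = response above a set limit, near 3 SD of response in nonfluorescent compounds, cut at about 42% in these data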
Target sequence (P07550 whole entry, looked up): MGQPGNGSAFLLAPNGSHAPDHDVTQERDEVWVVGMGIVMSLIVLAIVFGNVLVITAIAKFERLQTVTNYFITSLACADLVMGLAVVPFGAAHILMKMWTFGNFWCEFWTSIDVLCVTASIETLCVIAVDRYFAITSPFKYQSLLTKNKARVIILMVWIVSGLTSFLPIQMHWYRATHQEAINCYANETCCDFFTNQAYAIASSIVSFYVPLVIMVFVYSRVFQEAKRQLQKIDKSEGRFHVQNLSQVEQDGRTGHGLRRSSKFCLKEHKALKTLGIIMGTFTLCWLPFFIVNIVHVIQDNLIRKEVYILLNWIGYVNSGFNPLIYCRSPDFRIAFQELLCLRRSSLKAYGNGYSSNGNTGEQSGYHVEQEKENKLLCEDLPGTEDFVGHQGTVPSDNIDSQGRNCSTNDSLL
Numbers without * were called inactive; x = not tested or not shown.

SMILES | CXCR6 inh | EBI2 block | APJ antagonist | APJ agonist | CCR6 antag | Beta2AR agonist
CSc1ccc(Cl)c(C(=O)OCC(=O)N2CCN(c3ccccc3)CC2)c1 | -4 | 5 | 20 | 1 | 15 | 3
O=C(C=Cc1ccccc1)CC(c1ccccc1)N1CCOCC1 (configuration not stated) | 32 | 48* | x | x | 44 | 5
Cc1ccc(NCC(=O)Nc2ccc(F)c(Cl)c2)cc1S(=O)(=O)N1CCOCC1 | -2 | -5 | x | x | x | x
CN1CCCC(OC(=O)c2cc(Cl)ccc2Cl)C1 (configuration not stated) | -5 | 5 | -2 | -2 | -10 | 4
COC(=O)[C@]1(C)N[C@H](CN(C)S(=O)(=O)c2ccc(F)cc2)[C@@H]2C(=O)N(C)C(=O)[C@@H]21 | 12 | -5 | 6 | -3 | 7 | -6
COc1ccc(C2/C=C\CN(S(=O)(=O)/C=C/c3ccccc3)[C@H](Cc3ccccc3)C(=O)N2Cc2ccc(F)cc2)cc1 (some centres not stated) | x | x | 10 | -2 | -3 | x
CCN(CC)c1ccc(/C=C2/SC(=O)N(C(C)C)C2=O)o1 | 24 | 42* | x | x | 46 | -200
CCC1CSC(Nc2ccc(C(=O)/C=C/c3ccc(OC)c(OC)c3)cc2)=N1 (configuration not stated) | -8 | 24 | 2 | -4 | 4 | 12
COc1ccc(NC(=O)c2cc(S(=O)(=O)N3CCc4ccccc43)cn2C)c(OC)c1 | -4 | 66* | 6 | 2 | 9 | 4
Cc1ccc(NCc2nnc(SCC(N)=O)o2)c(C)c1 | 2 | -4 | 5 | 0 | 9 | -4
CCN1/C(=C2\C(=O)N(c3ccccc3)N=C2C)C=Cc2cc(C)ccc21 | 0 | -8 | 7 | -5 | 11 | 11
CC(C)(C)n1nnnc1C(c1cc2ccccc2o1)N1CCOCC1 (configuration not stated) | 2 | -1 | x | x | x | x
O=C1ON=C(c2ccccc2)/C1=C/c1ccco1 | 6 | -11 | -3 | 1 | 30 | 58*
O=C1c2ccccc2-c2nnc(-c3ccc(F)cc3)cc21 | 20 | 48* | 7 | -7 | 45 | -5
COc1cccc(OC)c1C(=O)OCC(=O)NC1CCCCCC1 | -5 | 7 | -16 | -1 | 0 | 0
CCCn1cnnc1CNC(=O)[C@H]1O[C@@H](n2ccc(=O)[nH]c2=O)[C@H](O)[C@@H]1O | 2 | 0 | x | x | x | x
CCCCCN(C(=O)CCC(=O)OC(C)C(=O)Nc1ccccc1C)c1c(N)n(CCCC)c(=O)[nH]c1=O (configuration not stated) | -2 | -7 | x | x | x | x
c1ccc2c(C3OCC4(CCCCC4)CO3)cccc2c1 | -5 | -1 | x | x | x | x
CCS(=O)(=O)c1ccc(O)c(NC(=O)c2ccc(S(=O)(=O)N3CCCCCC3)cc2)c1 | -1 | 3 | -7 | -2 | 6 | 4
C/C(=N/Nc1ccc(C(=O)c2c(C)cc3ccccn23)cc1[N+](=O)[O-])c1ccc(O)cc1 | 37* | 19 | x | x | 47 | 2
N#C/C(=C/c1ccc(-c2ccccc2)o1)c1nc(-c2cccs2)cs1 | 12 | 12 | x | x | 17 | -402
C(=Cc1c[nH]c2ccccc12)c1nccc2ccccc12 | 0 | 28 | x | x | -6 | -151
O=C(Sc1cccc2cccnc12)c1ccc(F)cc1 | x | x | 44* | -8 | x | x
Cc1ccc(C)c(Nc2c([N+](=O)[O-])ccc3nonc23)c1 | -1 | -13 | -10 | 1 | 11 | 0
O=S(=O)(N1CCCCC1)N1CCN(CC(O)COc2ccc3cc(Br)ccc3c2)CC1 (configuration not stated) | -13 | 90* | -19 | 4 | 0 | 4
SMILES | CXCR6 inh | EBI2 block | APJ antagonist | APJ agonist | CCR6 antag | Beta2AR agonist
Cc1ccccc1N1C(=O)CC(Sc2nnc(-c3ccccc3)o2)C1=O (configuration not stated) | 52* | 1 | 6 | -2 | x | 16
O=C(/C=C/c1ccc(Br)cc1)c1ccco1 | 6 | -18 | -1 | -3 | 19 | 16
Cc1ccccc1Oc1cc(-n2ncc(Cl)c(Cl)c2=O)ncn1 | 46* | 68* | x | x | 65* | 26
CCOC(=O)c1sc(NC(=O)C2CC(=O)N(c3ccccc3OC)C2)nc1C (configuration not stated) | 6 | 3 | -48 | -4 | 1 | -2
Cc1cc(/C=C(\C#N)C(=O)NCc2cccs2)c(C)n1-c1ccccc1F | 7 | 51* | 11 | -5 | 7 | 8
C/C(=C\C(=O)c1ccc(Br)cc1)NNC(=O)c1ccccc1 | 29 | 6 | 35 | -8 | 65* | 0
C[C@H](CO)N1C[C@H](C)[C@H](CN(C)C(=O)Nc2cccc(C(F)(F)F)c2)OCc2cnnn2CCCC1=O | -7 | 0 | x | x | x | x
CS(=O)(=O)c1cc([N+](=O)[O-])c(Sc2nc3ccccc3[nH]2)c([N+](=O)[O-])c1 | 20 | 1 | 2 | -1 | x | 63*
CC12CNCC(C)(CN(C(c3ccccc3)c3ccccc3)C1)C2 | -4 | -6 | -6 | -1 | 11 | 90*
N#CC(C#N)=C1C=CC=CN1/C(=C\c1ccccc1)C(=O)c1cccs1 | 9 | -10 | 24 | -3 | 87* | 88*
COCCc1ccc(OC2(C)CCN(Cc3ccc(OC)c4ccccc34)C2)cc1 (configuration not stated) | 0 | 3 | x | x | x | x
COC(=O)C1(C(=O)OC)c2ccccc2CN(S(=O)(=O)c2ccc(C)cc2)C1CC(C)=O (configuration not stated) | x | 0 | x | x | x | x
CCc1n[nH]c(=S)n1/N=C/c1cc(OC)cc([N+](=O)[O-])c1O | 40 | -3 | 42* | -6 | 62* | 0
O=C(NN=C1c2ccccc2-c2ccccc21)c1cccc(Br)c1 | 46* | 13 | 40 | -4 | 47 | -14
CCCNC(=O)NS(=O)(=O)c1ccc(Cl)cc1 | -2 | -3 | -8 | -4 | 15 | 1
CC1Cc2ccccc2N1C(=O)CSc1nncs1 (configuration not stated) | 5 | -4 | -2 | -5 | -8 | -1
O=C1C=C(c2c(O)ccc3ccccc23)c2ccccc2C1=O | 46* | -30 | x | x | 47 | 76*
COc1ccc(-c2cc(CNc3nc(NC(C)C)nc4cc(-c5ccccc5)sc34)on2)cc1 | 12 | 28 | x | x | x | x
COc1cc(C(=O)NC(=S)Nc2ccc([N+](=O)[O-])cc2)cc(OC)c1OC | 16 | 2 | 41* | -7 | 33 | 2
COc1ccc2nc(C)cc(NCc3ccc(F)cc3)c2c1 | -2 | 9 | -56 | 0 | 9 | -402

Compound activity: PubChem, several laboratories
